# Bioassay records (PubChem)
# ANO1 block = TMEM16A chloride channel inhibitors, primary screen, cell-based, HTS. HEK293 TMEM16A/YFP iodide influx fluorescence, ionomycin. normalized B-score (activity score, 25-100; higher = stronger inhibition) at 10 µM. 310,000 compounds, 1.2% hits;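 active means ratio plate-corrected score three or more library SD toward inhibition, starting fluorescence score within five deviations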;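 further: score derived from kinetic fluorescence span divided by baseline fluorescence per well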
# IMP-1 inh-1 = IMP-1 metallo-beta-lactamase inhibitors, primary screen, biochemical, epi-absorbance readout, Pseudomonas aeruginosa enzyme. purified IMP-1, nitrocefin hydrolysis, epi-absorbance fluorescence. metallo-beta-lactamase IMP-1 (Pseudomonas aeruginosa). inhibition, % at 5.6 µM. AID 1556, 2009. 290,000 compounds, 0.45% hits;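 active means inhibition above the mean plus 3 SD of all compounds in the same screening run, cut at about 4.5% in these data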;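 further: 0% = IMP-1 with DMSO and 100% = DMSO wells lacking enzyme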
#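 Assay system: purified IMP-1; Quantity: IMP-1 0.2 nM before substrate addition; Medium: HEPES buffer pH 7.1 with ZnSO4 and Brij 35; Incubation: 15 min enzyme–compound preincubation, then 25 min nitrocefin reaction, 25 °C; Signal: fluorescence quenching readout, ex 480/em 530 nm; Controls: DMSO with and without IMP-1; Repeats: singlicate testing.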
# CHT PAM = CHT positive allosteric modulators, primary screen, cell-based, membrane potential dye, choline EC20; 310,000 compounds, 0.49% hits; B-score at 10 µM; High affinity choline transporter 1 (Homo sapiens), Q9GZV3; CHT-expressing cells; active compounds read high; LV-AA mutant CHT in HEK293 cells; AID 488977, 2010;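 active means initial fluorescence not abnormally high and integrated response B-score, plate-corrected, over 3 SD above library mean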
# CHT block = inhibitors of human choline transporter CHT; B-score at 10 µM; High affinity choline transporter 1 (Homo sapiens), Q9GZV3; CHT-expressing cells, membrane potential dye, choline response; active compounds read low; AID 488975, 2010; 310,000 compounds, 0.86% hits;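 active means B-score over 3 SD under the library average, and starting fluorescence ratio not unusually high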;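 further: choline stimulus applied at its EC90 after an EC20 pre-addition; B-score computed on integrated fluorescence ratio after choline addition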
# VIM-2 inh = VIM-2 metallo-beta-lactamase inhibitors, primary screen, biochemical, epi-absorbance readout, Pseudomonas aeruginosa enzyme | purified VIM-2, nitrocefin hydrolysis, epi-absorbance fluorescence | inhibition, % at 5.6 µM | 290,000 compounds, 0.89% hits | AID 1527, 2009;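 active means inhibition above the mean of all tested compounds plus 3 SD, cutoff set per screening run, cut at about 7.5% in these data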;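 further: red hydrolysis product quenches plate fluorescence so inhibitors raise well fluorescence; 0% = enzyme with DMSO and 100% = DMSO without enzyme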
# TMEM16A act = TMEM16A chloride channel activators or potentiators, primary screen, cell-based, HTS. HEK293 TMEM16A/YFP-H148Q/I152L, iodide quench fluorescence; active compounds read low. AID 623877, 2012. B-score at 10 µM. 340,000 compounds, 0.3% hits. Anoctamin-1 (Mus musculus), Q8BHY3;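 active means fluorescence-ratio B-score plate-corrected deviation score at least 3 library SD below zero, with starting fluorescence score within 5 deviations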;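 further: channel opened by trigger with iodide after compound preincubation; score built on the fluorescence ratio of max minus min over baseline; more negative score means more quench and so TMEM16A activation or potentiation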
# IMP-1 inh-2 = IMP-1 metallo-beta-lactamase inhibitors, confirmation, selectivity assay for selective VIM-2 inhibitor project, biochemical, epi-absorbance readout, triplicate; shares compounds with VIM-2 inh; purified IMP-1, nitrocefin hydrolysis, epi-absorbance fluorescence; inhibition, % at 5.6 µM; AID 1856, 2009; 1,300 tested, under 10 active; call rule not given here;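 further: 0% = enzyme with vehicle and 100% = vehicle without enzyme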
# VIM-2 FRET ctr = VIM-2 inhibitors in FRET format, confirmation, artefact control for selective VIM-2 inhibitor project, biochemical, epi-absorbance artifact exclusion; shares compounds with VIM-2 inh; purified VIM-2, CCF2 FRET substrate hydrolysis; inhibition, % at 5.6 µM; 1,300 compounds, 23% hits; AID 1857, 2009;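 active means inhibition above the mean of all tested compounds plus 3 SD, cut at about 19% in these data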;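 further: 0% = VIM-2 plus DMSO and 100% = no enzyme wells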
# TEM-1 inh = TEM-1 serine beta-lactamase inhibitors, counter-screen for VIM-2 inhibitor project, biochemical, epi-absorbance, HTS; shares compounds with VIM-2 inh; Purified TEM-1, nitrocefin hydrolysis, epi-absorbance fluorescence; inhibition, % at 5.6 µM; 1,300 compounds, 3% hits;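 active means inhibition above that campaign's mean inhibition plus 3 SD, cut at about 0.46% in these data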;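 further: 0% = TEM-1 with DMSO and 100% = TEM-1 with 100 µM potassium clavulanate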
# Target sequence (P62593 whole entry, looked up): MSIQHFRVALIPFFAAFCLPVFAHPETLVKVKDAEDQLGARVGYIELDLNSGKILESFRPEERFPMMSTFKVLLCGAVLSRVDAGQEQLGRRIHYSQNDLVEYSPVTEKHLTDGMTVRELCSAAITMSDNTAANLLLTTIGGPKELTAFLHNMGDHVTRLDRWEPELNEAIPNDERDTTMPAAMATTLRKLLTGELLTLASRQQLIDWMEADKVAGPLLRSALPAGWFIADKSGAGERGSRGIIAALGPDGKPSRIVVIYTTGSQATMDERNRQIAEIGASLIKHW
# VIM-2 confirm 2 = VIM-2 metallo-beta-lactamase inhibitors, confirmation, biochemical, epi-absorbance, hits shared with IMP-1 screen; shares compounds with VIM-2 inh; purified VIM-2, nitrocefin hydrolysis; inhibition, % at 5.6 µM; 1,300 compounds, 96% hits;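 active means inhibition of the VIM-2 beta-lactamase enzyme above about 11% from the earlier first-round screen, limit read from the data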;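 further: 0% = VIM-2 with DMSO and 100% = buffer wells without enzyme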
# Active calls of the source: *; i = inactive; nt = no result shown. Shown are actives, neighbours in structure and some others; about 3.4% of the full set was active somewhere.
SMILES,ANO1 block,IMP-1 inh-1,CHT PAM,CHT block,VIM-2 inh,TMEM16A act,IMP-1 inh-2,VIM-2 FRET ctr,TEM-1 inh,VIM-2 confirm 2
CCOc1ccc(C(=O)Nc2ccc(N3CCN(C)CC3)cc2)cc1Br,i,-3,i,i,24*,i,-3,-3,-7,43*
Cc1ccc(-c2nn3c(C)nnc3c3ccccc23)cc1S(=O)(=O)NCCN1CCOCC1,i,-3,i,i,42*,i,-3,3,-3,58*
O=C(COc1ccc2c3c(c(=O)oc2c1)CCC3)NCc1ccccn1,i,1,i,i,17*,i,-3,-1,-7,23*
O=C(c1ccco1)N1CCN(C(=O)c2cc3ccccc3oc2=O)CC1,i,-2,i,i,-1,i,nt,nt,nt,nt
COCC1CCCN(C(=O)c2cc(COc3ccc4ncccc4c3)on2)C1 (stereo unspecified),i,-1,i,i,0,i,nt,nt,nt,nt
Cn1nc(-c2ccc(OCC(=O)Nc3cccnc3)cc2)c2ccccc2c1=O,i,-3,i,i,20*,i,-4,2,-7,31*
O=C(COc1cc2oc(=O)c3c(c2cc1Cl)CCC3)NCC(O)c1ccccc1 (stereo unspecified),i,-2,i,i,14*,i,-2,2,-5,26*
COc1cnc(-c2ccccn2)nc1Oc1cccc(Cl)c1,i,-4,i,i,17*,i,-4,-31,-4,36*
COc1cc(/C=C2\SC(=S)N(NC(=O)c3ccc(O)c(OC)c3)C2=O)ccc1O,i,-8,i,i,-6,i,nt,nt,nt,nt
CCOC(=O)c1cnc2c(ccc3ccccc32)c1NCCCN(C)C,i,1,i,i,25*,i,1,11,-6,35*
COc1ccc(-c2cc(=O)oc3c(O)c(O)ccc23)cc1,i,-6,i,i,13*,i,-5,0,-2,18*
Cc1c(NC(=O)COC(=O)Cc2ccc(F)cc2)c(=O)n(-c2ccccc2)n1C,i,nt,i,i,nt,i,nt,nt,nt,nt
Cc1cccc(NC(=O)CSc2nc(=O)n(CCCN3CCOCC3)c3c2CCCC3)c1,i,nt,i,i,nt,i,nt,nt,nt,nt
CN1C2=NCCN2C(=O)c2cc(Cl)ccc21,i,-2,i,i,3,i,nt,nt,nt,nt
CC(SCC(=O)Nc1ccccc1Br)c1nc2ccccc2c(=O)[nH]1 (stereo unspecified),nt,nt,nt,nt,nt,i,nt,nt,nt,nt
CCOc1ccc(NC(=O)c2cccc(NC(=O)c3ccccc3)c2)cc1,i,-3,i,i,-3,i,nt,nt,nt,nt
Cc1c(NC(=O)N(C)c2ccccc2)c(=O)n(-c2ccccc2)n1C,i,-2,i,i,-2,i,nt,nt,nt,nt
Cc1nc(-c2ccccn2)nc(N2CCOCC2)c1Cl,i,-12,i,i,18*,i,-3,-23,-5,30*
Cn1c(=O)n(C)c2cc(/C=N/N=C3/NC(=O)C(CC(=O)O)S3)ccc21 (stereo unspecified),i,-4,i,i,22*,i,-1,7,-4,37*
